Converted amounts (≈) assume the structure as drawn.
Key:
[1] = Inhibition of Staphylococcus aureus methionyl-tRNA synthetase assessed as decrease in [35S]methionyl-tRNA generation
[2] = test system: Staphylococcus aureus; experiment: Antibacterial activity against Staphylococcus aureus ATCC 25923 after 16 hrs at 36 degC by microdilution method; format: functional; conditions: ATCC 25923, 16 h
How it was run: (§1)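 Broth microdilution in Mueller-Hinton broth, following NCCLS/CLSI. Stock solutions were serially diluted 2-fold to the final test concentrations. The MIC was the lowest concentration that prevented visible growth after incubation at 36 °C. Mupirocin and amoxicillin were reference antibiotics run by the same method.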

[3] = test system: Staphylococcus aureus; experiment: Antibacterial activity against Staphylococcus aureus ATCC 6538P after 16 hrs at 36 degC by microdilution method; format: functional; how it was run: as §1
[4] = test system: Staphylococcus aureus; experiment: Antibacterial activity against Staphylococcus aureus ATCC 10537 after 16 hrs at 36 degC by microdilution method; format: functional; conditions: ATCC 10537, 16 h; how it was run: as §1
[5] = test system: Staphylococcus aureus; experiment: Antibacterial activity against Staphylococcus aureus GIORGIO after 16 hrs at 36 degC by microdilution method; format: functional; how it was run: as §1
[6] = test system: Staphylococcus aureus; experiment: Antibacterial activity against Staphylococcus aureus Smith after 16 hrs at 36 degC by microdilution method; format: functional; how it was run: as §1
[7] = test system: Staphylococcus aureus; experiment: Antibacterial activity against Staphylococcus aureus SP-N2 after 16 hrs at 36 degC by microdilution method; format: functional
How it was run: (§2)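 Broth microdilution per CLSI in Mueller-Hinton broth for staphylococci. Stock solutions were diluted in a 2-fold serial series to final test concentrations. The MIC was read as the lowest concentration that prevented visible bacterial growth after incubation at 36 °C. Mupirocin and amoxicillin were run by the same method as references.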

[8] = test system: Staphylococcus epidermidis; experiment: Antibacterial activity against Staphylococcus epidermidis ATCC 12228 after 16 hrs at 36 degC by microdilution method; format: functional; conditions: ATCC 12228, 16 h; how it was run: as §1
[9] = test system: Staphylococcus aureus; experiment: Antibacterial activity against methicillin-resistant Staphylococcus aureus KS2007-6 after 16 hrs at 36 degC by microdilution method; format: functional; how it was run: as §2
[10] = test system: Enterococcus faecium; experiment: Antibacterial activity against Enterococcus faecium ATCC 10541 after 16 hrs at 36 degC by microdilution method; format: functional; conditions: ATCC 10541, 16 h
How it was run: (§3)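 Broth microdilution in Brain Heart Infusion broth, following NCCLS/CLSI. Test compounds were serially diluted 2-fold from stock. The MIC was the lowest concentration with no visible bacterial growth after incubation at 36 °C. Mupirocin and amoxicillin were tested the same way as references.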

[11] = test system: Enterococcus faecalis; experiment: Antibacterial activity against Enterococcus faecalis ATCC 19433 after 16 hrs at 36 degC by microdilution method; format: functional; conditions: ATCC 19433, 16 h; how it was run: as §3
[12] = test system: Enterococcus faecalis; experiment: Antibacterial activity against Enterococcus faecalis ATCC 29212 after 16 hrs at 36 degC by microdilution method; format: functional; conditions: ATCC 29212, 16 h; how it was run: as §3

SMILES	IC50 [1]	MIC [2]	MIC [3]	MIC [4]	MIC [5]	MIC [6]	MIC [7]	MIC [8]	MIC [9]	MIC [10]	MIC [11]	MIC [12]
NC(CNCc1ccc(Cl)c(Cl)c1)CNc1cc(=O)c2ccccc2[nH]1 (centres undefined)	0.137 µM	64 µg/mL (≈ 164 µM)	64 µg/mL (≈ 164 µM)	64 µg/mL (≈ 164 µM)	64 µg/mL (≈ 164 µM)	64 µg/mL (≈ 164 µM)	64 µg/mL (≈ 164 µM)	32 µg/mL (≈ 81.8 µM)	64 µg/mL (≈ 164 µM)	16 µg/mL (≈ 40.9 µM)	64 µg/mL (≈ 164 µM)	64 µg/mL (≈ 164 µM)
CCOC(CNCc1ccc(Cl)c(Cl)c1)CNc1cc(=O)c2ccccc2[nH]1 (centres undefined)	0.0303 µM	16 µg/mL (≈ 38.1 µM)	8 µg/mL (≈ 19 µM)	16 µg/mL (≈ 38.1 µM)	16 µg/mL (≈ 38.1 µM)	16 µg/mL (≈ 38.1 µM)	16 µg/mL (≈ 38.1 µM)	8 µg/mL (≈ 19 µM)	8 µg/mL (≈ 19 µM)	1 µg/mL (≈ 2.38 µM)	4 µg/mL (≈ 9.52 µM)	4 µg/mL (≈ 9.52 µM)
CC(C)OC(CNCc1ccc(Cl)c(Cl)c1)CNc1cc(=O)c2ccccc2[nH]1 (centres undefined)	0.091 µM	16 µg/mL (≈ 36.8 µM)	16 µg/mL (≈ 36.8 µM)	16 µg/mL (≈ 36.8 µM)	32 µg/mL (≈ 73.7 µM)	16 µg/mL (≈ 36.8 µM)	16 µg/mL (≈ 36.8 µM)	16 µg/mL (≈ 36.8 µM)	8 µg/mL (≈ 18.4 µM)	2 µg/mL (≈ 4.6 µM)	4 µg/mL (≈ 9.21 µM)	4 µg/mL (≈ 9.21 µM)
O=C(OC(CNCc1ccc(Cl)c(Cl)c1)CNc1cc(=O)c2ccccc2[nH]1)c1ccccc1 (centres undefined)	0.0694 µM	64 µg/mL (≈ 129 µM)	32 µg/mL (≈ 64.5 µM)	64 µg/mL (≈ 129 µM)	32 µg/mL (≈ 64.5 µM)	32 µg/mL (≈ 64.5 µM)	32 µg/mL (≈ 64.5 µM)	16 µg/mL (≈ 32.2 µM)	32 µg/mL (≈ 64.5 µM)	8 µg/mL (≈ 16.1 µM)	16 µg/mL (≈ 32.2 µM)	16 µg/mL (≈ 32.2 µM)
O=c1cc(NCC(CO)CNCc2ccc(Cl)c(Cl)c2)[nH]c2ccccc12 (centres undefined)	0.0119 µM	64 µg/mL (≈ 158 µM)	16 µg/mL (≈ 39.4 µM)	32 µg/mL (≈ 78.8 µM)	64 µg/mL (≈ 158 µM)	32 µg/mL (≈ 78.8 µM)	16 µg/mL (≈ 39.4 µM)	16 µg/mL (≈ 39.4 µM)	16 µg/mL (≈ 39.4 µM)	2 µg/mL (≈ 4.92 µM)	8 µg/mL (≈ 19.7 µM)	8 µg/mL (≈ 19.7 µM)
COCC(CNCc1ccc(Cl)c(Cl)c1)CNc1cc(=O)c2ccccc2[nH]1 (centres undefined)	0.015 µM	16 µg/mL (≈ 38.1 µM)	4 µg/mL (≈ 9.52 µM)	8 µg/mL (≈ 19 µM)	16 µg/mL (≈ 38.1 µM)	8 µg/mL (≈ 19 µM)	8 µg/mL (≈ 19 µM)	4 µg/mL (≈ 9.52 µM)	4 µg/mL (≈ 9.52 µM)	0.125 µg/mL (≈ 0.297 µM)	0.5 µg/mL (≈ 1.19 µM)	0.5 µg/mL (≈ 1.19 µM)
C=CCOC(CNCc1ccc(Cl)c(Cl)c1)CNc1cc(=O)c2ccccc2[nH]1 (centres undefined)	0.0294 µM	8 µg/mL (≈ 18.5 µM)	8 µg/mL (≈ 18.5 µM)	16 µg/mL (≈ 37 µM)	16 µg/mL (≈ 37 µM)	8 µg/mL (≈ 18.5 µM)	8 µg/mL (≈ 18.5 µM)	4 µg/mL (≈ 9.25 µM)	4 µg/mL (≈ 9.25 µM)	1 µg/mL (≈ 2.31 µM)	2 µg/mL (≈ 4.63 µM)	2 µg/mL (≈ 4.63 µM)

— ChEMBL document CHEMBL1152839, “2-[2-Substituted-3-(3,4-dichlorobenzylamino)propylamino]-1H-quinolin-4-ones as Staphylococcus aureus methionyl-tRNA synthetase inhibitors” (Eur J Med Chem, 2009)
